Measurements as given in ChEMBL document CHEMBL1136924 (J Med Chem, 2009).
Activity calls are given as the source filed them. The rule behind the calls is not given here.

Columns and labels:
Rattus norvegicus [1] = assay: Antagonist activity at 5HT3 receptor in urethane-anesthetized Sprague-Dawley rat assessed as reduction in 1-phenylbiguanide-induced bradycardia at 100 ug/kg, iv administered 5 mins before 1-phenylbiguanide challenge measured after 5 to 30 mins post-treatment by von Bezold-Jarisch reflex test; assay type: functional, organism-based
[2] = Clearance in CD1 albino mouse plasma at 20 mg/kg, ip; assay type: ADME, organism-based; parameters: dose 20 mg/kg, route intraperitoneal
In short: (§1)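 Male CD1 mice (25-30 g) given ip 5 or 20 mg/kg, killed at set times; trunk blood plasma and brain collected. Solid-phase C18 extraction with internal standard, HPLC-UV at 240 nm. Quantification limits about 0.25 nmol/mL plasma, 0.5 nmol/g brain. Three mice per point. Half-life 0.693/β; clearance dose·F/AUC.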

[3] = target: T1, 5-hydroxytryptamine receptor 3A (Cavia porcellus) (UniProt O70212); assay: Intrinsic activity at 5HT3 receptor in spontaneously beating guinea pig right atrium assessed as positive chronotropic potency relative to serotonin; details: Cardiac atrium
T1 sequence (whole entry): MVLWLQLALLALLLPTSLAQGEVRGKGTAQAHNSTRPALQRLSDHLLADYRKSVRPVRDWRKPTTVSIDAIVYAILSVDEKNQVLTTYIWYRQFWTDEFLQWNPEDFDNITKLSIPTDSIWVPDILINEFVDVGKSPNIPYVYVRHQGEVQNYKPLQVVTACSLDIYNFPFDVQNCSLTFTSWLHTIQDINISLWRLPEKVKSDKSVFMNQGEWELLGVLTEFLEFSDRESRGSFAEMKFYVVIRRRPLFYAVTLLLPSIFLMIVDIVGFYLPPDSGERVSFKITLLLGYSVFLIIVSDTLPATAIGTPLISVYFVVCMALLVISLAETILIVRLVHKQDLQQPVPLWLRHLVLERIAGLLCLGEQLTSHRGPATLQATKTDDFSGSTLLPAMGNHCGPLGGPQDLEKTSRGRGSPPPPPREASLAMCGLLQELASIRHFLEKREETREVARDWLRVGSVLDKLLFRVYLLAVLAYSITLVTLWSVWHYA
In short: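 Guinea pig left and right atria were hung in a 15 mL bath of PSS (pH 7.4, 95% O2-5% CO2, 35 °C) with ketanserin 1 µM. The right atrium beat spontaneously; the left was paced at 1 Hz. Cumulative doses (0.1-100 µM; DMSO ≤0.3%) were added after 45-60 min stabilization. Rate or isometric force was recorded. EC50 came from Probit analysis, n≥4. Intrinsic activity was taken relative to 5-HT.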

[4] = Apparent volume of distribution with respect to the bioavailability in CD1 albino mouse plasma at 20 mg/kg, ip; assay type: ADME, organism-based; details: read-out: Vc/F; in short: as §1
Rattus norvegicus [5] = assay: Partial agonist activity at 5HT3 receptor in iv dosed urethane-anesthetized Sprague-Dawley rat assessed as induction of bradycardia measured after 5 to 30 mins post-treatment by von Bezold-Jarisch reflex test; assay type: functional; details: read-out: ID50 (the source's name)
Rattus norvegicus [6] = assay: Agonist activity at 5HT3 receptor in urethane-anesthetized Sprague-Dawley rat assessed as induction of bradycardia at 50 ug/kg, iv measured after 5 to 30 mins post-treatment by von Bezold-Jarisch reflex test relative to 40 ug/kg, iv 1-phenylbiguanide; assay type: functional
Rattus norvegicus [7] = assay: Antagonist activity at 5HT3 receptor in urethane-anesthetized Sprague-Dawley rat assessed as half-blockade of 1-phenylbiguanide-induced bradycardia at 30 ug/kg, iv administered 5 mins before 1-phenylbiguanide challenge measured after 5 to 30 mins post-treatment by von Bezold-Jarisch reflex test; assay type: functional, organism-based

| SMILES | Activity (Rattus norvegicus [1]) | CL/F [2] [mL/min/kg] | Intrinsic activity [3] | Vd/F [4] [L/kg] | ED50 (Rattus norvegicus [5]) [mg/kg] | Activity (Rattus norvegicus [6]) [%] | Activity (Rattus norvegicus [7]) |
| --- | --- | --- | --- | --- | --- | --- | --- |
| N[C@@H](CN1CCN(c2nc3cc(F)ccc3n3cccc23)CC1)C(=O)O | Active | 90 | 0.81 | 6 |  |  |  |
| N/C(CN1CCN(c2nc3cc(F)ccc3n3cccc23)CC1)=N\O |  |  |  |  | 0.03 | 60 | Active |
